Experimental data published in ChEMBL document CHEMBL1150299, “Design, synthesis, and application of novel triclosan prodrugs as potential antimalarial and antibacterial agents” (Bioorg Med Chem, 2008).
Values after ≈ are worked out from the molar mass of the structure shown.

How the values were obtained:
Escherichia coli [1] = test: Antibacterial activity against wild type Escherichia coli K12 after 12 hrs by microdilution method; format: functional, organism-based; settings: K12, 12 h
Procedure, shortened: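 Wild-type K12 grown in LB to mid-log, diluted 100-fold; 100 µl used to inoculate tubes of 10 mL LB containing inhibitor (stocks about 10 mM in DMSO). IC50 is the mean of at least three sets; values are means ± SD of at least three experiments in duplicate.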

Escherichia coli [2] = test: Stability assessed as half life of prodrug disappearance in Escherichia coli culture; format: ADME, organism-based; settings: in vivo
Procedure, shortened: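 E. coli cultures exposed to prodrug for 0, 2, 5, 10 and 20 min, then pelleted at 4 °C, washed in LB and resuspended in 50 mM Tris pH 7.5. Extracts cleaned by solid-phase extraction with methanol elution, then run on C18 reverse-phase FPLC with isocratic acetonitrile and UV detection at 230 nm. Half-life taken from prodrug disappearance.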

[3] = Stability at -10 to 40 degC after 24 hrs by FPLC assay; format: physicochemical
Procedure, shortened: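 Prodrugs held in Luria Broth (pH 7.2) for 24 h at temperatures between -10 and 40 °C. Release of triclosan monitored by FPLC with UV detection.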

Plasmodium falciparum [4] = test: Antimalarial activity against chloroquine-sensitive Plasmodium falciparum FCK2; format: functional, organism-based
Plasmodium falciparum [5] = test: Stability assessed as half life of prodrug disappearance in Plasmodium falciparum culture; format: ADME, organism-based; settings: in vivo
Procedure, shortened: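 Synchronized young-trophozoite cultures treated with prodrug for 0, 0.5, 3, 6, 12, 18, 24 and 36 h. Parasites isolated into PBS, processed by solid-phase extraction, then analysed by C18 reverse-phase FPLC with absorbance at 230 nm. Half-life derived from loss of the prodrug peak.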

Structure (SMILES)	IC50 (Escherichia coli [1])	MIC (Escherichia coli [1])	t1/2 (Escherichia coli [2])	Stability [3]	IC50 (Plasmodium falciparum [4])	MIC (Plasmodium falciparum [4])	t1/2 (Plasmodium falciparum [5])
NC(=O)CCC(=O)Oc1cc(Cl)ccc1Oc1ccc(Cl)cc1Cl	220 nM	0.6 µM (≈ 0.233 µg/mL)	12 min	Stable	6700 nM	27.9 µM (≈ 10.8 µg/mL)	–
O=C(O)CCCC(=O)Oc1cc(Cl)ccc1Oc1ccc(Cl)cc1Cl	330 nM	0.75 µM (≈ 0.303 µg/mL)	9 min	Stable	520 nM	4.8 µM (≈ 1.94 µg/mL)	9.5 h
O=C(Oc1cc(Cl)ccc1Oc1ccc(Cl)cc1Cl)c1cccnc1	3100 nM	9 µM (≈ 3.55 µg/mL)	–	Stable	1150 nM	9.7 µM (≈ 3.83 µg/mL)	–
C[n+]1cccc(C(=O)Oc2cc(Cl)ccc2Oc2ccc(Cl)cc2Cl)c1.[Cl-]	3600 nM	10.2 µM	–	Stable	2070 nM	13.7 µM	–
CN(C)CCOC(=O)CCCC(=O)Oc1cc(Cl)ccc1Oc1ccc(Cl)cc1Cl	260 nM	0.55 µM (≈ 0.261 µg/mL)	6 min	Stable	620 nM	7.9 µM (≈ 3.75 µg/mL)	9.45 h
C[N+](C)(C)CCOC(=O)CCCC(=O)Oc1cc(Cl)ccc1Oc1ccc(Cl)cc1Cl.[Cl-]	420 nM	1 µM	8 min	Stable	3020 nM	19.7 µM	–
CC(=O)CCC(=O)Oc1cc(Cl)ccc1Oc1ccc(Cl)cc1Cl	77000 nM	–	–	Stable	680 nM	6.2 µM (≈ 2.4 µg/mL)	9.53 h
CCCCC(=O)Oc1cc(Cl)ccc1Oc1ccc(Cl)cc1Cl	140000 nM	–	–	Stable	8900 nM	33.8 µM (≈ 12.6 µg/mL)	–
Oc1cc(Cl)ccc1Oc1ccc(Cl)cc1Cl [TRICLOSAN]	750 nM	1 µM (≈ 0.29 µg/mL)	–	Stable	2290 nM	17.6 µM (≈ 5.1 µg/mL)	–
